From ChEMBL document CHEMBL1136006, “New PET imaging agent for the serotonin transporter: [(18)F]ACF (2-[(2-amino-4-chloro-5-fluorophenyl)thio]-N,N-dimethyl-benzenmethanamine)” (J Med Chem, 2002)

Legend:
Format in all cases: ADME, organism-based
Rattus norvegicus [1] = organism: Rattus norvegicus; assay: Regional brain distribution of [18F]-ACF radiolabeled compound in rat remainder (rest of brain) after 60 min; settings: in vivo, 1 h
Outline: (§1)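 Rats (three per group) under ether anesthesia got 30 μCi tracer in 0.2 mL saline into the femoral vein and were killed by cardiac excision at the stated time. Cortex, striatum, hippocampus, cerebellum, hypothalamus and the rest of brain were dissected, weighed and gamma counted. %dose/g was taken against counts of a diluted initial dose. Regional ratios are each region's %dose/g over cerebellum's. Mean ± SD.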

Rattus norvegicus [2] = organism: Rattus norvegicus; assay: Regional brain distribution of [18F]ACF radiolabeled compound in rat cortex after 60 min; settings: in vivo, 1 h; outline: as §1
Rattus norvegicus [3] = organism: Rattus norvegicus; assay: Regional brain distribution of [18F]-ACF radiolabeled compound in rat remainder (rest of brain) after 30 min; settings: in vivo, 0.5 h; outline: as §1
Rattus norvegicus [4] = assay: Ratio of effect of pretreatment with nisoxatine with a dose of 2 mg/kg (i.v.) on specific binding of [18F]ACF in rat brain cortex to that of cerebellum; set-up: dose 2 mg/kg, route intravenous; settings: in vivo, iv
Outline: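 Rats (three per point) pretreated iv with competing drug at 2 mg/kg or saline (control) 5 min before iv [18F]ACF (50 μCi). At 1 h post tracer, brain regions (cortex, striatum, hippocampus, cerebellum, hypothalamus, remainder) dissected, weighed, counted as % dose/g and expressed as ratio to cerebellum. Average ± SD; ANOVA with Dunnett's test vs saline controls, p < 0.05.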

Rattus norvegicus [5] = organism: Rattus norvegicus; assay: Regional brain distribution of [18F]ACF radiolabeled compound in rat striatum after 120 min; settings: in vivo, 2 h
Outline: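 Rats (3 per group) under ether anaesthesia received 30 μCi tracer in 0.2 mL saline into the femoral vein. Killed by cardiac excision under ether at the set time. Striatum and other brain regions dissected, weighed and gamma-counted. % dose/g calculated against counts of a diluted 1% initial-dose standard. Values given as average ± SD of three rats.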

Rattus norvegicus [6] = organism: Rattus norvegicus; assay: Organ distribution of [18F]ACF radiolabeled compound in rat skin after 2 min; settings: in vivo
Outline: (§2)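 Rats, three per time point, under ether anesthesia; 30 μCi tracer in 0.2 mL saline injected into femoral vein. Sacrificed by cardiac excision under ether at 2, 30, 60, 120 or 240 min. Organs removed, weighed and counted; % dose/organ calculated against counts of 1% of initial dose counted at the same time. Average of three rats ± SD.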

Rattus norvegicus [7] = organism: Rattus norvegicus; assay: Organ distribution of [18F]ACF radiolabeled compound in rat blood after 2 min; settings: in vivo; outline: as §2
Rattus norvegicus [8] = organism: Rattus norvegicus; assay: Regional brain distribution of [18F]ACF radiolabeled compound in rat hippocampus after 60 min; settings: in vivo, 1 h; outline: as §1
Rattus norvegicus [9] = organism: Rattus norvegicus; assay: Organ distribution of [18F]ACF radiolabeled compound in rat spleen after 2 min; settings: in vivo; outline: as §2
Rattus norvegicus [10] = assay: Effect of pretreatment with (+)-McN5652 with a dose of 2 mg/kg (i.v.) on specific binding of [18F]ACF in rat brain hypothalamus; set-up: dose 2 mg/kg, route intravenous; settings: in vivo, iv
Outline: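 Rats pretreated iv with drug (2 mg/kg) or saline 5 min before iv [18F]ACF (50 μCi). Sacrificed 1 h after tracer. Brain regions were dissected, weighed and counted, and % dose/g was calculated against a diluted initial dose. Drug-treated rats were compared with saline controls by ANOVA/Dunnett's test (p<0.05). Three rats per point, average ± SD.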

Rattus norvegicus [11] = organism: Rattus norvegicus; assay: Regional brain distribution of [18F]ACF radiolabeled compound in rat hypothalamus after 60 min; settings: in vivo, 1 h; outline: as §1

Dose/g (Rattus norvegicus [1]): 0.39%
Dose/g (Rattus norvegicus [2]): 0.33%
Dose/g (Rattus norvegicus [3]): 0.67%
Ratio (Rattus norvegicus [4]): 1.94
Dose/g (Rattus norvegicus [5]): 0.15%
Dose/g (Rattus norvegicus [6]): 4.76 % dose/organ
Dose/g (Rattus norvegicus [7]): 6.56 % dose/organ
Dose/g (Rattus norvegicus [8]): 0.45%
Dose/g (Rattus norvegicus [9]): 0.64 % dose/organ
Dose/g (Rattus norvegicus [10]): 0.24%
Dose/g (Rattus norvegicus [11]): 0.54%
SMILES: CN(C)Cc1ccccc1Sc1cc(F)c(Cl)cc1N
